Measured values as given in ChEMBL document CHEMBL5058577, “EUbOPEN Chemogenomics Library 2 (Multiplex)” (2022).

System: HEK-293T
Test: Multiplex assay against HEK293T
Assay type: toxicity, cell-based
Conditions: human
Outline: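 On a CQ1 microscope at 37°C and 5% CO2, live cells were imaged after compound addition. They had been stained at seeding with Hoechst33342, BioTracker Green Microtubule Cytoskeleton Dye, MitoTracker Red and Annexin V Alexa Fluor 680. CellPathfinder machine-learning gating assigned cells to Hoechst high-intensity objects or normal cells, normal cells to healthy, pyknosed or fragmented nuclei, and pyknosed cells to mitotic or apoptotic. Tubulin, mitochondrial-mass and membrane-permeability phenotypes are per cents of healthy-nucleus cells.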

[1] = 12 h, 1 µM, compound concentration 1 uM, replicate 1
[2] = 12 h, 1 µM, compound concentration 1 uM, replicate 2
[3] = 12 h, 10 µM, compound concentration 10 uM, replicate 1
[4] = 12 h, 10 µM, compound concentration 10 uM, replicate 2
[5] = 24 h, 1 µM, compound concentration 1 uM, replicate 1
[6] = 24 h, 1 µM, compound concentration 1 uM, replicate 2
[7] = 24 h, 10 µM, compound concentration 10 uM, replicate 1
[8] = 24 h, 10 µM, compound concentration 10 uM, replicate 2
[9] = 48 h, 1 µM, compound concentration 1 uM, replicate 1
[10] = 48 h, 1 µM, compound concentration 1 uM, replicate 2
[11] = 48 h, 10 µM, compound concentration 10 uM, replicate 1
[12] = 48 h, 10 µM, compound concentration 10 uM, replicate 2

Cc1ccc(/C(=C\CN2CCCC2)c2ccccn2)cc1 [TRIPROLIDINE]
Population Apoptotic (%) [1]: 34% | Population Fragmented Nuclei (%) [1]: 6% | Population Healthy Nuclei (%) [1]: 83% | Population Hoechst High Intensity Objects (%) [1]: 7% | Population Membrane Permeable-Phenotype (%) [1]: 0% | Population Mitochondria Different-Phenotype (%) [1]: 45% | Population Mitotic Cells (%) [1]: 65% | Population Normal (%) [1]: 92% | Population Pyknosed Nuclei (%) [1]: 9% | Population Tubulin-Different-Phenotype (%) [1]: 24% | Total Cell Count [1]: 424 | Population Apoptotic (%) [2]: 50% | Population Fragmented Nuclei (%) [2]: 3% | Population Healthy Nuclei (%) [2]: 84% | Population Hoechst High Intensity Objects (%) [2]: 5% | Population Mitochondria Different-Phenotype (%) [2]: 55% | Population Mitotic Cells (%) [2]: 50% | Population Normal (%) [2]: 94% | Population Pyknosed Nuclei (%) [2]: 11% | Population Tubulin-Different-Phenotype (%) [2]: 17% | Total Cell Count [2]: 446 | Population Apoptotic (%) [3]: 44% | Population Fragmented Nuclei (%) [3]: 10% | Population Healthy Nuclei (%) [3]: 72% | Population Hoechst High Intensity Objects (%) [3]: 15% | Population Membrane Permeable-Phenotype (%) [3]: 0% | Population Mitochondria Different-Phenotype (%) [3]: 67% | Population Mitotic Cells (%) [3]: 56% | Population Normal (%) [3]: 84% | Population Pyknosed Nuclei (%) [3]: 16% | Population Tubulin-Different-Phenotype (%) [3]: 53% | Total Cell Count [3]: 368 | Population Fragmented Nuclei (%) [4]: 6% | Population Healthy Nuclei (%) [4]: 77% | Population Hoechst High Intensity Objects (%) [4]: 8% | Population Mitochondria Different-Phenotype (%) [4]: 74% | Population Normal (%) [4]: 91% | Population Pyknosed Nuclei (%) [4]: 15% | Population Tubulin-Different-Phenotype (%) [4]: 45% | Total Cell Count [4]: 344 | Population Apoptotic (%) [5]: 30% | Population Fragmented Nuclei (%) [5]: 10% | Population Healthy Nuclei (%) [5]: 78% | Population Hoechst High Intensity Objects (%) [5]: 3% | Population Membrane Permeable-Phenotype (%) [5]: 0% | Population Mitochondria Different-Phenotype (%) [5]: 27% | Population Mitotic Cells (%) [5]: 70% | Population Normal (%) [5]: 96% | Population Pyknosed Nuclei (%) [5]: 10% | Population Tubulin-Different-Phenotype (%) [5]: 18% | Total Cell Count [5]: 574 | Population Fragmented Nuclei (%) [6]: 9% | Population Healthy Nuclei (%) [6]: 82% | Population Hoechst High Intensity Objects (%) [6]: 7% | Population Mitochondria Different-Phenotype (%) [6]: 34% | Population Mitotic Cells (%) [6]: 69% | Population Normal (%) [6]: 92% | Population Pyknosed Nuclei (%) [6]: 7% | Population Tubulin-Different-Phenotype (%) [6]: 9% | Total Cell Count [6]: 541 | Population Apoptotic (%) [7]: 36% | Population Fragmented Nuclei (%) [7]: 8% | Population Healthy Nuclei (%) [7]: 78% | Population Hoechst High Intensity Objects (%) [7]: 9% | Population Membrane Permeable-Phenotype (%) [7]: 0% | Population Mitochondria Different-Phenotype (%) [7]: 55% | Population Mitotic Cells (%) [7]: 63% | Population Normal (%) [7]: 90% | Population Pyknosed Nuclei (%) [7]: 13% | Population Tubulin-Different-Phenotype (%) [7]: 43% | Total Cell Count [7]: 490 | Population Apoptotic (%) [8]: 27% | Population Fragmented Nuclei (%) [8]: 9% | Population Healthy Nuclei (%) [8]: 80% | Population Hoechst High Intensity Objects (%) [8]: 4% | Population Mitochondria Different-Phenotype (%) [8]: 54% | Population Mitotic Cells (%) [8]: 72% | Population Normal (%) [8]: 95% | Population Pyknosed Nuclei (%) [8]: 10% | Population Tubulin-Different-Phenotype (%) [8]: 26% | Total Cell Count [8]: 464 | Population Apoptotic (%) [9]: 16% | Population Fragmented Nuclei (%) [9]: 14% | Population Healthy Nuclei (%) [9]: 79% | Population Hoechst High Intensity Objects (%) [9]: 1% | Population Membrane Permeable-Phenotype (%) [9]: 2% | Population Mitochondria Different-Phenotype (%) [9]: 17% | Population Mitotic Cells (%) [9]: 83% | Population Normal (%) [9]: 98% | Population Pyknosed Nuclei (%) [9]: 6% | Population Tubulin-Different-Phenotype (%) [9]: 11% | Total Cell Count [9]: 950 | Population Apoptotic (%) [10]: 37% | Population Fragmented Nuclei (%) [10]: 10% | Population Healthy Nuclei (%) [10]: 84% | Population Hoechst High Intensity Objects (%) [10]: 3% | Population Membrane Permeable-Phenotype (%) [10]: 1% | Population Mitochondria Different-Phenotype (%) [10]: 13% | Population Mitotic Cells (%) [10]: 62% | Population Normal (%) [10]: 96% | Population Pyknosed Nuclei (%) [10]: 4% | Population Tubulin-Different-Phenotype (%) [10]: 6% | Total Cell Count [10]: 837 | Population Apoptotic (%) [11]: 43% | Population Fragmented Nuclei (%) [11]: 16% | Population Healthy Nuclei (%) [11]: 74% | Population Hoechst High Intensity Objects (%) [11]: 6% | Population Membrane Permeable-Phenotype (%) [11]: 0% | Population Mitochondria Different-Phenotype (%) [11]: 46% | Population Mitotic Cells (%) [11]: 56% | Population Normal (%) [11]: 93% | Population Pyknosed Nuclei (%) [11]: 9% | Population Tubulin-Different-Phenotype (%) [11]: 29% | Total Cell Count [11]: 674 | Population Apoptotic (%) [12]: 33% | Population Fragmented Nuclei (%) [12]: 13% | Population Healthy Nuclei (%) [12]: 78% | Population Hoechst High Intensity Objects (%) [12]: 4% | Population Membrane Permeable-Phenotype (%) [12]: 1% | Population Mitochondria Different-Phenotype (%) [12]: 43% | Population Mitotic Cells (%) [12]: 66% | Population Normal (%) [12]: 95% | Population Pyknosed Nuclei (%) [12]: 7% | Population Tubulin-Different-Phenotype (%) [12]: 25% | Total Cell Count [12]: 644
